Assay results as given in ChEMBL document CHEMBL4765233, “From Lead to Drug Candidate: Optimization of 3-(Phenylethynyl)-1H-pyrazolo[3,4-d]pyrimidin-4-amine Derivatives as Agents for the Treatment of Triple Negative Breast Cancer” (J Med Chem, 2016).
Each block holds one compound with its values, some of them ahead of it. Calls of active or inactive are those of the source. No cut-off for these calls is given here.

How the values were obtained:
[1] = Acute toxicity in Sprague-Dawley rat assessed as histopathological changes in lungs at 100 mg/kg, po administered as single dose measured after 24 hrs by H and E staining based light microscope analysis; assay type: organism-based; conditions: in vivo
Summary of the method: (§1)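 Sprague-Dawley rats received a single oral dose of 100 mg/kg in sterile water with 25% (v/v) PEG400 plus 5% DMSO. Organs were examined by histology and immunohistochemistry for pathological changes. Behaviour and side effects were checked daily.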

[2] = Acute toxicity in Sprague-Dawley rat assessed as histopathological changes in heart at 100 mg/kg, po administered as single dose measured after 24 hrs by H and E staining based light microscope analysis; assay type: organism-based; conditions: in vivo; summary of the method: as §1
[3] = Acute toxicity in Sprague-Dawley rat assessed as histopathological changes in spleen at 100 mg/kg, po administered as single dose measured after 24 hrs by H and E staining based light microscope analysis; assay type: organism-based; conditions: in vivo; summary of the method: as §1
[4] = Acute toxicity in Sprague-Dawley rat assessed as histopathological changes in liver at 100 mg/kg, po administered as single dose measured after 24 hrs by H and E staining based light microscope analysis; assay type: organism-based; conditions: in vivo; summary of the method: as §1
[5] = Acute toxicity in Sprague-Dawley rat assessed as histopathological changes in kidney at 100 mg/kg, po administered as single dose measured after 24 hrs by H and E staining based light microscope analysis; assay type: organism-based; conditions: in vivo; summary of the method: as §1
MDA-MB-435 [6] = test: Antiproliferative activity against human MDA-MB-435 cells assessed as reduction in cell viability incubated for 72 hrs by MTT assay; assay type: functional, cell-based; conditions: MDA-MB-435, 72 h
Summary of the method: (§2)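 MTT viability assay. ATCC cell lines were grown in designated medium with 10% FBS at 37 °C, 5% CO2. Cells seeded at 1500−30000 per well and incubated 24 h, then exposed to compound (0−10 μg/mL) for 72 h. MTT added for 2−4 h. Formazan dissolved in DMSO (adherent) or acidified SDS overnight (suspension), absorbance read at 570 nm. Triplicates; IC50 calculated.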

HepG2 = test: Antiproliferative activity against human HepG2 cells assessed as reduction in cell viability incubated for 72 hrs by MTT assay; assay type: ADME, cell-based; conditions: HepG2, 72 h
MDA-MB-231 [7] = test: Antiproliferative activity against human MDA-MB-231 cells assessed as reduction in cell viability incubated for 72 hrs by MTT assay; assay type: functional, cell-based; conditions: MDA-MB-231, 72 h; summary of the method: as §2
[8] = target: Voltage-gated inwardly rectifying potassium channel KCNH2 (Homo sapiens, UniProt Q12809); test: Inhibition of human ERG expressed in CHO cells at -80 mV holding potential by automated Qpatch electrophysiological assay
[9] = Toxicity in SCID mouse xenografted with MDA-MB-231 cells assessed as change in body weight at 40 mg/kg, po qd for 15 days and measured every 3 days; assay type: organism-based; conditions: in vivo, 360 h, dose 40 mg/kg/day, time 15 day
[10] = Toxicity in SCID mouse xenografted with MDA-MB-231 cells assessed as animal death at 40 mg/kg, po qd for 15 days; assay type: organism-based; conditions: in vivo, dose 40 mg/kg/day, time 15 day, read-out: Activity
MDA-MB-231 [11] = test: Antitumor activity against human MDA-MB-231 cells xenografted in SCID mouse assessed as tumor growth inhibition at 40 mg/kg, po qd for 15 days and measured every 3 days; assay type: functional; conditions: MDA-MB-231, po, 360 h, time 15 day
Summary of the method: (§3)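 SCID mice (5−6 weeks) injected subcutaneously with 100 μL of cells at 5 × 10^7/mL. At 150−200 mm3 mice randomized, 6 per group. Oral compounds given in water with 25% PEG400 plus 5% DMSO; paclitaxel given 10 mg/kg/week iv. Tumor volume a×b²/2 and body weight measured every 3 days. Inhibition rate (c−d)/c×100% against vehicle control.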

[12] = Toxicity in SCID mouse xenografted with MDA-MB-231 cells assessed as change in body weight at 40 mg/kg, po qd for 21 days and measured every 3 days; assay type: organism-based; conditions: in vivo, 504 h, dose 40 mg/kg/day, time 21 day
Summary of the method: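 Exponential-phase cells washed and injected subcutaneously (5 × 10^6 cells in 100 μL) into 5–6-week SCID mice. At 150–200 mm3, mice randomised to groups of 6. Oral dosing daily in water with 25% PEG400 and 5% DMSO; paclitaxel 10 mg/kg weekly by tail vein. Body weight measured every 3 days and side effects checked daily.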

[13] = Toxicity in SCID mouse xenografted with MDA-MB-231 cells assessed as animal death at 40 mg/kg, po qd for 21 days; assay type: organism-based; conditions: in vivo, dose 40 mg/kg/day, time 21 day, read-out: Activity
Summary of the method: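 SCID mice aged 5–6 weeks were injected subcutaneously with 100 μL of MDA-MB-231 cells resuspended at 5 × 10^7 per mL. When tumours reached 150–200 mm3, mice were randomised into groups of 3 or 6. Dosing was oral and daily, in sterile water with 25% PEG400 plus 5% DMSO. Side effects were checked daily and body weight every 3 days.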

MDA-MB-231 [14] = test: Antitumor activity against human MDA-MB-231 cells xenografted in SCID mouse assessed as tumor growth inhibition at 40 mg/kg, po qd for 21 days and measured every 3 days; assay type: functional; summary of the method: as §3
MDA-MB-231 [15] = test: Inhibition of MEK phosphorylation in human MDA-MB-231 cells at 0.03 to 0.3 uM incubated for 20 hrs by Western blot analysis; assay type: cell-based; conditions: dose 0.03-0.3 µM
Summary of the method: (§4)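 MDA-MB-231 cells treated with a series of concentrations for 20 h at 37 °C. Cells washed with ice-cold saline and lysed in RIPA buffer with protease cocktail. Lysates cleared at 12000 rpm for 10 min at 4 °C and protein quantified by Bradford. Equal protein separated by SDS-PAGE, transferred to PVDF and probed with antibodies.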

MDA-MB-231 [16] = test: Induction of apoptosis in human MDA-MB-231 cells assessed as late apoptotic cells at 0.1 uM incubated for 24 hrs by annexin V-FITC and propidium iodide staining based flow cytometry analysis (reference value: 0.85 %); assay type: functional
MDA-MB-231 [17] = test: Induction of apoptosis in human MDA-MB-231 cells assessed as necrotic cells at 0.1 uM incubated for 24 hrs by annexin V-FITC and propidium iodide staining based flow cytometry analysis (reference value: 0.2 %); assay type: functional
MDA-MB-231 [18] = test: Inhibition of colony formation in human MDA-MB-231 cells at 0.1 uM treated for 12 days by crystal violet staining based visual analysis; assay type: functional, cell-based; conditions: time 12.0 day
Summary of the method: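 MDA-MB-231 cells seeded at 5000 per well in six-well plates and treated the next day, with drug-containing medium replaced every 4 days. After 12 days, colonies fixed with methanol and stained with crystal violet, then photographed.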

MDA-MB-435 [19] = test: Antitumor activity against human MDA-MB-435 cells xenografted in SCID mouse assessed as tumor growth inhibition at 40 mg/kg, po QD for 21 days and measured every 3 days; assay type: functional; conditions: dose 40.0 mg/kg/day, time 21.0 day; summary of the method: as §3
MDA-MB-231 [20] = test: Inhibition of Fra1 phosphorylation in human MDA-MB-231 cells at 0.03 to 0.3 uM incubated for 20 hrs by Western blot analysis; assay type: functional, cell-based; conditions: dose 0.03-0.3 µM; summary of the method: as §4
MDA-MB-231 [21] = test: Inhibition of Fra1 expression in human MDA-MB-231 cells at 0.03 to 0.3 uM incubated for 20 hrs by Western blot analysis; assay type: functional, cell-based; conditions: dose 0.03-0.3 µM; summary of the method: as §4
MDA-MB-231 [22] = test: Induction of apoptosis in human MDA-MB-231 cells assessed as live cells at 0.1 uM incubated for 24 hrs by annexin V-FITC and propidium iodide staining based flow cytometry analysis (reference value: 96.95 %); assay type: functional
MDA-MB-231 [23] = test: Antimigratory activity against human MDA-MB-231 cells assessed as inhibition of cell migration at 0.3 uM incubated for 20 hrs by wound healing assay; assay type: functional, cell-based
Summary of the method: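 MDA-MB-231 monolayer grown to confluence, scratched with a sterile pipet tip, rinsed with physiological saline, then given DMEM containing vehicle or compound. Wound imaged after 20 h to assess migration.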

MDA-MB-231 [24] = test: Induction of apoptosis in human MDA-MB-231 cells assessed as early apoptotic cells at 0.1 uM incubated for 24 hrs by annexin V-FITC and propidium iodide staining based flow cytometry analysis (reference value: 2 %); assay type: functional
MDA-MB-231 [25] = test: Inhibition of ERK phosphorylation in human MDA-MB-231 cells at 0.03 to 0.3 uM incubated for 20 hrs by Western blot analysis; assay type: cell-based; conditions: dose 0.03-0.3 µM; summary of the method: as §4
MDA-MB-231 [26] = test: Increase in cleaved caspase-3 level in human MDA-MB-231 cells at 0.03 to 0.3 uM incubated for 20 hrs by Western blot analysis; assay type: functional, cell-based; conditions: dose 0.03-0.3 µM
Summary of the method: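 MDA-MB-231 cells given a concentration series for 20 h at 37 °C. Cells lysed in RIPA with protease cocktail, cleared at 12000 rpm, 4 °C. Protein quantified by Bradford, equal amounts run on SDS-PAGE, transferred to PVDF and immunoblotted.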

Sequence of Voltage-gated inwardly rectifying potassium channel KCNH2 (Q12809 whole entry): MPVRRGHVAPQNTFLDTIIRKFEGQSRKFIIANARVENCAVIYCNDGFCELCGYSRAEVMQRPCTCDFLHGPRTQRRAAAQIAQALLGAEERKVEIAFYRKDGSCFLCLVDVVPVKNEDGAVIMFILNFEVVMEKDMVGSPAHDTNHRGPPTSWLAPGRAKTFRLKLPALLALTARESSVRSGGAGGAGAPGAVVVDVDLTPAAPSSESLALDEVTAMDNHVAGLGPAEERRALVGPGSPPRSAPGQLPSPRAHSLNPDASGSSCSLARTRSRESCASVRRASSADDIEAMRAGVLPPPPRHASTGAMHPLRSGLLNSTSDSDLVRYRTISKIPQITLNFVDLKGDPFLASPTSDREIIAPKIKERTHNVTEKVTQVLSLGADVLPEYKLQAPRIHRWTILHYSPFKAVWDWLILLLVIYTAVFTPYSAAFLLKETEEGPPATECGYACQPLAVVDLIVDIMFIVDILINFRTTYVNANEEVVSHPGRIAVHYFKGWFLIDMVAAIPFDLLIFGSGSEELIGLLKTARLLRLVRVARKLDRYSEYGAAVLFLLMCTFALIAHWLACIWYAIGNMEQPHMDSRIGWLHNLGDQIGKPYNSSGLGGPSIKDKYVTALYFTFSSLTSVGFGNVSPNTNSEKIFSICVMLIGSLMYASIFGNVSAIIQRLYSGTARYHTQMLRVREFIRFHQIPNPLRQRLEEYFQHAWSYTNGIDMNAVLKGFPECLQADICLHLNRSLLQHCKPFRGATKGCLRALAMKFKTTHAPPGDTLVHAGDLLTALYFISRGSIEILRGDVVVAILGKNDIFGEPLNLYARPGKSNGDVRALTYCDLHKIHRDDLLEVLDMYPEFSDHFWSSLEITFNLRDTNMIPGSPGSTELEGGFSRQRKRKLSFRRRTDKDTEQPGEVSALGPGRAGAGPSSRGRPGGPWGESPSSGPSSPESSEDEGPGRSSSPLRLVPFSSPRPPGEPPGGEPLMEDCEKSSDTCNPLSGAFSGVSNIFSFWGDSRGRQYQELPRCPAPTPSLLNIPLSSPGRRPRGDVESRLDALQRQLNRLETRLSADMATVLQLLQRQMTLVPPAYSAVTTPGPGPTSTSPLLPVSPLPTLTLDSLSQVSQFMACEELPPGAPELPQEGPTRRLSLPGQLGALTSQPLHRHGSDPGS

SMILES: CCn1nc(C#Cc2cc(C(=O)Nc3ccc(CN4CCN(C)CC4)c(C(F)(F)F)c3)ccc2C)c2c(N)ncnc21
Activity [1]: Toxic
Activity [2]: Toxic
Activity [3]: Toxic
Activity [4]: Toxic
Activity [5]: Toxic

SMILES: Cc1ccc(NC(=O)c2cccc(C(F)(F)F)c2)cc1C#Cc1nn(C[C@@H](C)CO)c2ncnc(N)c12
IC50 (MDA-MB-435 [6]): 0.01 µM
IC50 (HepG2): 9.5 µM
IC50 (MDA-MB-231 [7]): 0.017 µM
IC50 [8]: > 30 µM
Activity [9]: -3.2%
mortality at 360 h [10]: 0%
inhibition in vivo at 40 mg/kg/day (MDA-MB-231 [11]): 78.1%

SMILES: Cc1ccc(NC(=O)c2ccc(Cl)c(C(F)(F)F)c2)cc1C#Cc1nn([C@H]2CC[C@H](O)CC2)c2ncnc(N)c12
IC50 (MDA-MB-435 [6]): 0.037 µM
IC50 (HepG2): > 10 µM
IC50 (MDA-MB-231 [7]): 0.016 µM
IC50 [8]: > 30 µM
Activity [9]: -13.4%
mortality at 360 h [10]: 0%
inhibition in vivo at 40 mg/kg/day (MDA-MB-231 [11]): 96.1%

SMILES: Cc1ccc(NC(=O)c2cccc(C(F)(F)F)c2)cc1C#Cc1nn(C2CCN(C)CC2)c2ncnc(N)c12
Activity [12]: -3.1%
IC50 (MDA-MB-435 [6]): 0.08 µM
mortality at 504 h [13]: 0%
IC50 (HepG2): > 10 µM
IC50 (MDA-MB-231 [7]): 0.013 µM
IC50 [8]: 0.6 µM
inhibition in vivo at 40 mg/kg/day (MDA-MB-231 [14]; MDA-MB-231, po, 504 h, time 21 day): 90.7%

SMILES: Cc1ccc(NC(=O)c2ccc(C)c(C(F)(F)F)c2)cc1C#Cc1nn(C[C@H](C)CO)c2ncnc(N)c12
IC50 (MDA-MB-435 [6]): 0.061 µM
IC50 (HepG2): > 10 µM
IC50 (MDA-MB-231 [7]): 0.043 µM
IC50 [8]: > 30 µM
Activity [9]: -11.3%
mortality at 360 h [10]: 0%
inhibition in vivo at 40 mg/kg/day (MDA-MB-231 [11]): 97.1%

IC50 (MDA-MB-435 [6]): 5.15 µM
IC50 (HepG2): 7.5 µM
IC50 (MDA-MB-231 [7]): 0.112 µM
SMILES: Cc1nc(Nc2ncc(C(=O)Nc3c(C)cccc3Cl)s2)cc(N2CCN(CCO)CC2)n1.O [DASATINIB]
inhibition (MDA-MB-231 [15]): Active
Activity [12]: Non-Toxic
Activity (MDA-MB-231 [16]): 2.45%
Activity (MDA-MB-231 [17]): 0.34%
inhibition (MDA-MB-231 [18]): Active
inhibition (MDA-MB-435 [19]): Active
inhibition (MDA-MB-231 [20]): Active
inhibition (MDA-MB-231 [21]): Active
Activity (MDA-MB-231 [22]): 92.97%
Activity (MDA-MB-231 [23]): Active
Activity (MDA-MB-231 [14]; dose 40.0 mg/kg/day, time 21.0 day): Active
Activity (MDA-MB-231 [24]): 4.24%
inhibition (MDA-MB-231 [25]): Active
Activity (MDA-MB-231 [26]): Active
